Experimental data: PubChem BioAssay
The source made the active and inactive calls.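 The calls were made as follows, unless noted: active = NADPH fluorescence slope more negative than the mean of all samples by about 3 SD, 99.7% confidence; inactive = the rest.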

Experiments:
[1] = inhibitors of TNFa-induced NFkB p65 translocation, primary screen, imaging, HUVEC, MLSMR starter and 10KST1 sets (AID 438;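 active = inhibition above 20% together with a positive visual image hit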;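 also: compound added about 3h40 before a 20 min TNFalpha stimulation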;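 as to inhibition: signal is the nuclear over cytoplasmic p65 intensity ratio per well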); conditions: HUVEC TNFa-induced p65 nuclear translocation; cell count: measured here: nuclei count (cytotoxicity indicator), at 2.08 µM; inhibition: at 2 µM, stronger effect = higher value, 0% TNFa-plus-vehicle, 100% no-TNFa wells
[2] = reduction of polyQ htt aggregates in cells – imaging, exon1htt(103Q)mCFP cells, high-content imaging, primary screen (AID 483;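 active = visual image review flags a hit and inhibition of aggregation exceeds 20%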;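 also: compound exposure lasted 3 days before fixation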;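 as to nuclei count: percent of the per-plate median nuclei count of sample wells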); conditions: exon1htt(103Q)mCFP cell line, aggregate imaging, at 2 µM; inhibition of aggregation: stronger effect = higher value; nuclei count: measured here: cell count, toxicity
[3] = endothelial E-selectin expression blockers – imaging, HUVEC, immunofluorescence, MLSMR starter and 10KST1 sets, primary screen (AID 487;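 active = visually confirmed hit in the image check and inhibition above 20%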;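 as to inhibition: signal is fraction of cell area covered by stained E-selectin grains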;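 as to nuclei count: 100% = median nuclei count of all wells on the same plate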); conditions: HUVEC TNFalpha-induced E-selectin immunofluorescence imaging, at 2 µM; inhibition: stronger effect = higher value; nuclei count: measured here: cell number, toxicity
[4] = molecular target: Voltage-gated potassium channel subunit beta-2 (Rattus norvegicus) (UniProt P62483); assay: inhibitors of rat Kvbeta2 reductase activity – biochemical, NADPH fluorescence, primary screen (AID 622;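 active = fluorescence slope higher than the sample average by over 3 SD, cut at about -0.22 in these data, passing the limit was not always enough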;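 also: slope of raw intensity against log time taken from 70 to 1610 s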); conditions: recombinant KvBeta, 4-cyanobenzaldehyde reduction, at 10 µM, stronger effect = higher value
[5] = molecular target: Voltage-gated potassium channel subunit beta-2 (Rattus norvegicus) (UniProt P62483); assay: enhancers of rat Kvbeta2 NADPH turnover – biochemical, NADPH fluorescence, primary screen (AID 623); conditions: Recombinant KvBeta, NADPH fluorescence decrease slope, 10 min; at 10 µM; stronger effect = lower value;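 also: fluorescence intensity change per second fitted from 20 to 320 s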
[6] = molecular target: Muscarinic acetylcholine receptor M4 (Homo sapiens) (UniProt P08173); assay: M4-linked GIRK flux change, two-sided – cell-based, HEK293 M4/GIRK, thallium flux, BTC-AM, M4 allosteric agonist project, primary screen (AID 625;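 active = fluorescence slope after compound addition differing from the mean of all tested samples at 99.7% confidence, mostly higher but some lower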;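 also: thallium influx through GIRK channels coupled to M4 in HEK293 cells with BTC-AM dye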); conditions: at 10 µM, actives lie on both sides
Summary of the method: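 Assay system: HEK293 cells with M4 receptor and GIRK channels / Controls: carbachol and DMSO controls / Schedule: 1 h dye loading, 2 min kinetic read / Technique: kinetic fluorescence with BTC-AM dye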

[7] = blockers of RIG-like receptor reporter activation – cell-based, Sendai virus stimulus, luciferase, 10K MLSCN set, TLR/RLR signaling modifier project, primary screen (AID 602276;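 active = inhibition at or above 50% at 10 µM; inactive = inhibition below 50%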;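 also: firefly luciferase from ISG56 promoter only with Renilla not read in this screen; 0% = Sendai virus plus DMSO and 100% = medium plus DMSO without virus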); conditions: HEK293 RL24 IRF3 luciferase reporter, at 10 µM, stronger effect = higher value
[8] = TLR3 IRF3 reporter activation blockers – cell-based, poly I:C stimulus, luciferase, 10K MLSCN set, primary screen (AID 602277;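 active = inhibition of the reporter signal at or above 50%; inactive = inhibition below 50%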); conditions: HEK293-TLR3 RL24 IRF3 luciferase reporter, at 10 µM, stronger effect = higher value

Chain of Muscarinic acetylcholine receptor M4 (Homo sapiens) (P08173 whole entry, looked up): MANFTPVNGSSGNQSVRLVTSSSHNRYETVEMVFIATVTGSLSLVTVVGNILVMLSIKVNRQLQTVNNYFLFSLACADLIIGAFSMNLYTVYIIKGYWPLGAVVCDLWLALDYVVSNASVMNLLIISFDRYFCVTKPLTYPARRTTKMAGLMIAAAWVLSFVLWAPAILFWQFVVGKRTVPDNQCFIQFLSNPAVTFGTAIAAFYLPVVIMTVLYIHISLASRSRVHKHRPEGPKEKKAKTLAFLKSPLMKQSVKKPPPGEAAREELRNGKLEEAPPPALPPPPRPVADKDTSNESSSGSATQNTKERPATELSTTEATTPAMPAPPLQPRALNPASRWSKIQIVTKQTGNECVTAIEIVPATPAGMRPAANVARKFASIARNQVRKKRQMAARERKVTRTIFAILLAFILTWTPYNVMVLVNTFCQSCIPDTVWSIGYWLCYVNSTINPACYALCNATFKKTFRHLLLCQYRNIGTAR
Chain of Voltage-gated potassium channel subunit beta-2 (Rattus norvegicus) (P62483 whole entry, looked up): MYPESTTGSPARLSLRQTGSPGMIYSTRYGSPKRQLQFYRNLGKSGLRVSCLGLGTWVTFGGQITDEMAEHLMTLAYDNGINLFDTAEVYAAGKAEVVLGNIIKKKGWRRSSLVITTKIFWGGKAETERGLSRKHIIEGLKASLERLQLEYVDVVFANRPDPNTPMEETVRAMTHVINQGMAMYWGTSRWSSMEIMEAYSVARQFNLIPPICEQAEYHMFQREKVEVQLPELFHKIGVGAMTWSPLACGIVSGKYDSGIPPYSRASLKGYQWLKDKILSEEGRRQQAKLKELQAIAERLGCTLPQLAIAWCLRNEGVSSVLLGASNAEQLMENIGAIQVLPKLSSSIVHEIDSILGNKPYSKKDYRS

| Structure (SMILES) | cell count [1] | inhibition [1] | inhibition of aggregation [2] | nuclei count [2] [%] | inhibition [3] | nuclei count [3] [%] | fluorescence slope [4] | NADPH fluorescence slope [5] | fluorescence slope [6] | inhibition [7] | inhibition [8] |
| --- | --- | --- | --- | --- | --- | --- | --- | --- | --- | --- | --- |
| Oc1cnc2ccccc2c1CN1CCOCC1 | 354 | 0.4% (inactive) | -24.9% (inactive) | 111 | -45.2% (inactive) | 80.9 | -0.542 (inactive) | -1.4e-05 (inactive) | 0.0061 (inactive) | 18% (inactive) | 10.3% (inactive) |
| COc1ccc(OC)c(N(CC(=O)N2CCN(c3cc(Cl)ccc3C)CC2)S(C)(=O)=O)c1 | 497 | -7.3% (inactive) | 23.1% (inactive) | 61.4 | -13.6% (inactive) | 105 | -0.572 (inactive) | -5.2e-05 (inactive) | 0.00582 (inactive) | 17% (inactive) | 24.6% (inactive) |
| c1cncc(-c2nnc(-c3ccco3)o2)c1 | 383 | -1.1% (inactive) | -27% (inactive) | 116 | 3.9% (inactive) | 95.6 | -0.532 (inactive) | -1.2e-05 (inactive) | 0.00567 (inactive) | -1.51% (inactive) | -11.7% (inactive) |
| Cc1nc2ccccc2c2oc(C(=O)NCc3ccccn3)cc12 | 234 | -3.8% (inactive) | 17.9% (inactive) | 65.8 | -75.8% (inactive) | 102 | -0.397 (inactive) | 7.6e-05 (inactive) | 0.00573 (inactive) | -2.75% (inactive) | -16.5% (inactive) |
| CCn1c(=O)n(CC(=O)Nc2cc(OC)ccc2OC)c(=O)c2ccccc21 | 696 | -1.6% (inactive) | 17.9% (inactive) | 63.6 | -1.5% (inactive) | 99.5 | -0.564 (inactive) | -5.4e-05 (inactive) | 0.00496 (inactive) | 24.5% (inactive) | 23.2% (inactive) |
| OCCN1CCN(CC(O)COc2ccc3ccccc3c2)CC1 (stereo not drawn) | 581 | -10.8% (inactive) | 0.6% (inactive) | 101 | -51.6% (inactive) | 106 | -0.414 (inactive) | -7.3e-05 (inactive) | 0.00595 (inactive) | 11.6% (inactive) | 15.2% (inactive) |
| Cc1ccc(O)c(NC(=O)COc2cc(C)ccc2C)c1 | 431 | 11.4% (inactive) | 3% (inactive) | 106 | -71.5% (inactive) | 115 | -0.473 (inactive) | 4.1e-05 (inactive) | 0.00732 (inactive) | -3.99% (inactive) | -13.6% (inactive) |
| CC1(C)Cc2noc(N)c2C(C)(C)N1O | 762 | -11.6% (inactive) | -36.8% (inactive) | 118 | -81.1% (inactive) | 110 | -0.39 (inactive) | 4.7e-05 (inactive) | 0.00626 (inactive) | 13.8% (inactive) | 22.1% (inactive) |
| COc1cc(OC)cc(-c2nnc(Nc3nc4c(F)cccc4s3)o2)c1 | 345 | -3.8% (inactive) | 12% (inactive) | 84.3 | 28.3% (inactive) | 92.1 | -0.336 (inactive) | 7e-05 (inactive) | 0.0196 (active) | 17.6% (inactive) | 12.9% (inactive) |
| Cc1cc(C)n(-c2nc(C)nc3c2cnn3-c2ccccc2)n1 | 427 | 9.2% (inactive) | -20.7% (inactive) | 97.3 | -60.5% (inactive) | 114 | -0.564 (inactive) | -3.8e-05 (inactive) | 0.0087 (inactive) | 20.1% (inactive) | 20.4% (inactive) |
| CC(C)C(=O)Nc1nnc(CCc2nnc(NC(=O)C(C)C)s2)s1 | 793 | -10.1% (inactive) | 9.8% (inactive) | 89.2 | -80.3% (inactive) | 114 | -0.552 (inactive) | 1.7e-05 (inactive) | 0.00508 (inactive) | 14.6% (inactive) | 19.9% (inactive) |
| Cc1cc(NC(=O)NC(=O)c2cccc(OC(F)(F)C(F)F)c2)n[nH]1 | 520 | -14% (inactive) | -5.5% (inactive) | 76.8 | -45% (inactive) | 102 | -0.539 (inactive) | 0.000153 (inactive) | 0.00729 (inactive) | -14.7% (inactive) | -48.5% (inactive) |
| CC1CCN(CCC(=O)Nc2ccc(Br)cc2)CC1 | 612 | 7.4% (inactive) | -13.6% (inactive) | 99.8 | 88.6% (active) | 179 | -0.42 (inactive) | 2.4e-06 (inactive) | 0.00434 (inactive) | 14% (inactive) | 19.3% (inactive) |
| Cc1ccc(N2CCN(C(=O)c3ccccc3Br)CC2)c(C)c1 | 655 | -20.4% (inactive) | 0% (inactive) | 91.9 | -13.4% (inactive) | 101 | -0.532 (inactive) | 5.2e-06 (inactive) | 0.00352 (inactive) | 15.2% (inactive) | 23.3% (inactive) |
| COc1nc2ccc(C)cc2cc1-c1noc(-c2cccnc2)n1 | 243 | -0.9% (inactive) | 3.8% (inactive) | 62.9 | -71.7% (inactive) | 109 | -0.456 (inactive) | 3.8e-06 (inactive) | 0.0055 (inactive) | 6.17% (inactive) | -7.44% (inactive) |
| Cn1c(=O)c2c(nc(N3CCCCC3)n2CCSc2nc3ccccc3o2)n(C)c1=O | 248 | -3.6% (inactive) | 2.8% (inactive) | 71.3 | 28.4% (inactive) | 94.2 | -0.451 (inactive) | 4.5e-05 (inactive) | 0.00597 (inactive) | -13.5% (inactive) | -11.3% (inactive) |
| Nc1nc(SCCOc2ccccc2)n[nH]1 | 256 | -3% (inactive) | 18.6% (inactive) | 76.7 | -41.8% (inactive) | 105 | -0.571 (inactive) | -1.8e-05 (inactive) | 0.00618 (inactive) | 4.33% (inactive) | 3.33% (inactive) |
| COCCCNC(=O)CC(NS(=O)(=O)c1ccc(Cl)cc1)c1ccco1 (stereo not drawn) | 402 | 0.3% (inactive) | -20.4% (inactive) | 112 | -62.8% (inactive) | 121 | -0.541 (inactive) | -4.5e-05 (inactive) | 0.00644 (inactive) | 11.7% (inactive) | 20.4% (inactive) |
| O=C(CCN1CCN(c2ccc(F)cc2)CC1)Nc1ccccc1F | 315 | -2.1% (inactive) | 34.9% (active) | 84.8 | 19.6% (inactive) | 87.8 | -0.446 (inactive) | 0.000136 (inactive) | 0.00622 (inactive) | 16.9% (inactive) | 24.9% (inactive) |
| O=C(CN1C(=O)COc2ccccc21)NCCCN1CCN(Cc2ccccc2)CC1 | 470 | -2.6% (inactive) | 0.5% (inactive) | 91.9 | -131% (inactive) | 232 | -0.581 (inactive) | -8.3e-06 (inactive) | 0.00512 (inactive) | -9.51% (inactive) | -8.02% (inactive) |
| COc1nc(OC)nc(N2CCC(C(=O)NC3CCCCCC3)CC2)n1 | 462 | 7.8% (inactive) | 6.7% (inactive) | 87.3 | -6% (inactive) | 110 | -0.469 (inactive) | 6.4e-05 (inactive) | 0.00646 (inactive) | -10% (inactive) | -8.66% (inactive) |
| CN(c1ccccc1)C(c1ccc(F)cc1)c1nnnn1CC1CCCO1 (stereo not drawn) | 762 | -2.9% (inactive) | -1.8% (inactive) | 100 | -61.8% (inactive) | 132 | -0.288 (inactive) | -1.6e-05 (inactive) | 0.00686 (inactive) | 16% (inactive) | 42.3% (inactive) |
| Cc1ccc(NC(=O)Nc2ccc3c(c2)N(C)C(=O)CS3)nc1 | 562 | -6.9% (inactive) | -30.5% (inactive) | 123 | -45% (inactive) | 116 | -0.395 (inactive) | 6.1e-05 (inactive) | 0.00547 (inactive) | 7.37% (inactive) | 0.72% (inactive) |
| CN1CCN(C(=O)CN(Cc2ccc(Cl)cc2)S(C)(=O)=O)CC1 | 242 | -2.8% (inactive) | 6.8% (inactive) | 92 | -25% (inactive) | 110 | -0.535 (inactive) | 9.7e-06 (inactive) | 0.00447 (inactive) | 18% (inactive) | 19.4% (inactive) |
| COc1ccccc1CN1CC(C(=O)N2CCN(c3ccc(F)cc3)CC2)CC1=O (stereo not drawn) | 400 | 72.8% (active) | -14.7% (inactive) | 101 | -19.6% (inactive) | 106 | -0.583 (inactive) | -4.4e-05 (inactive) | 0.00225 (inactive) | 16.3% (inactive) | 7.05% (inactive) |
| O=C(NCc1ccco1)C1Cc2ccccc2CN1S(=O)(=O)c1ccccc1F (stereo not drawn) | 654 | 7.7% (inactive) | 26.2% (inactive) | 95.5 | -30% (inactive) | 98.1 | -0.591 (inactive) | -1.7e-05 (inactive) | 0.0061 (inactive) | 6.51% (inactive) | -0.697% (inactive) |
| Cc1cc(Cl)c(S(=O)(=O)NC2CCCCC2)cc1OCC(=O)Nc1nncs1 | 308 | -21.3% (inactive) | -4.2% (inactive) | 107 | -32.9% (inactive) | 118 | -0.506 (inactive) | -3.4e-05 (inactive) | 0.00536 (inactive) | 13.4% (inactive) | 0.658% (inactive) |
| CCCCNC(=O)Nc1ccnn1C1CCCCC1 | 909 | -7.5% (inactive) | -8.6% (inactive) | 100 | -34.1% (inactive) | 105 | -0.56 (inactive) | -1.6e-05 (inactive) | 0.0186 (active) | 17% (inactive) | 18.1% (inactive) |
